Reference: PMC11707965 (Journal of Biomaterials Applications, 2024)
Where two headings read alike, the source gives them in different places.

Columns and labels:
[1] = test system: Enterococcus faecalis ATCC 29212; assay: Broth macrodilution antimicrobial susceptibility; format: cell-based; conditions: E. faecalis ATCC 29212; two-fold dilution from 3% boric acid / 9% zinc borate
In short: (§1)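 Broth macrodilution run per CLSI recommendations in Cationized Mueller Hinton Broth. Ten tubes per strain held two-fold serial dilutions of boric acid (top 3%) or zinc borate (top 9%). MIC was read from the tubes. For MBC, every tube without growth was subcultured onto solid medium, and MBC was the lowest concentration giving no growth.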

[2] = test system: Streptococcus pyogenes ATCC 19615; assay: Broth macrodilution antimicrobial susceptibility; format: cell-based; conditions: S. pyogenes ATCC 19615; two-fold dilution from 3% boric acid / 9% zinc borate
In short: as §1

[3] = test system: Candida albicans ATCC 10231; assay: Broth macrodilution antimicrobial susceptibility; format: cell-based; conditions: C. albicans ATCC 10231; two-fold dilution from 3% boric acid / 9% zinc borate
In short: (§2)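 Fungal strains were tested by CLSI-based broth macrodilution in RPMI 1640. Each strain had ten tubes of two-fold serial dilutions starting at 3% boric acid or 9% zinc borate. Tubes showing no growth were plated onto solid media to find the lowest concentration without growth (MBC).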

[4] = test system: Proteus mirabilis ATCC 25933; assay: Broth macrodilution antimicrobial susceptibility; format: cell-based; conditions: P. mirabilis ATCC 25933; two-fold dilution from 3% boric acid / 9% zinc borate
In short: as §1

L929 cells = assay: Cell migration test; format: cell-based, mouse; conditions: 24 h vs 0 h
In short: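 L929 fibroblasts (ATCC) were grown in DMEM with 10% FBS at 37°C and 5% CO₂. After the fourth passage they were seeded into 24-well plates at 2 × 10⁵ cells/ml and left 24 h to form a monolayer. Each well got one vertical scratch with a sterile pipette tip and was imaged at 0 h. Treatment followed (zinc borate 0.10–0.001 mM; boric acid 1000–0.001 mM), with re-imaging at 12 and 24 h (10x) to measure closure percentage.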

[5] = test system: Klebsiella pneumoniae ATCC 700603; assay: Broth macrodilution antimicrobial susceptibility; format: cell-based; conditions: K. pneumoniae ATCC 700603; two-fold dilution from 3% boric acid / 9% zinc borate
In short: as §1

[6] = test system: Aspergillus niger ATCC 16888; assay: Broth macrodilution antimicrobial susceptibility; format: cell-based; conditions: A. niger ATCC 16888; two-fold dilution from 3% boric acid / 9% zinc borate
In short: as §2

[7] = test system: Pseudomonas aeruginosa ATCC 9027; assay: Broth macrodilution antimicrobial susceptibility; format: cell-based; conditions: P. aeruginosa ATCC 9027; two-fold dilution from 3% boric acid / 9% zinc borate
In short: as §1

[8] = test system: Acinetobacter baumannii ATCC 19606; assay: Broth macrodilution antimicrobial susceptibility; format: cell-based; conditions: A. baumannii ATCC 19606; two-fold dilution from 3% boric acid / 9% zinc borate
In short: as §1

[9] = test system: L929 (mouse fibroblast) cell line; assay: Cytotoxicity / cell viability by MTT method; format: cell-based; conditions: for IC50: read-out: IC50 dose that caused 50% decrease in cell proliferation, L929 cells, MTT
[10] = test system: Escherichia coli ATCC 25922; assay: Broth macrodilution antimicrobial susceptibility; format: cell-based; conditions: E. coli ATCC 25922; two-fold dilution from 3% boric acid / 9% zinc borate
In short: as §1

[11] = test system: Staphylococcus aureus ATCC 29213; assay: Broth macrodilution antimicrobial susceptibility; format: cell-based; conditions: S. aureus ATCC 29213; two-fold dilution from 3% boric acid / 9% zinc borate
[12] = test system: L929 (mouse fibroblast) cell line; assay: Antioxidant ability: protection against H2O2 oxidative stress, MTT method; format: cell-based; conditions: read-out: EC50 dose, which increased the proliferative concentration by 50%, L929 cells, 0.4 mM H2O2 stress

OB(O)O [Boric acid, Boric Acid]
MIC (%) [1]: 1.5% | MBC (%) [2]: 3% | MIC (%) [2]: 0.0058% | MBC (%) [3]: 0.0058% | MBC (%) [4]: 3% | MIC (%) [4]: 0.75% | migration recovery (closure) percentage (L929 cells; 0.001 mM): 86.91% | migration recovery (closure) percentage (L929 cells; 0.01 mM): 70.81% | migration recovery (closure) percentage (L929 cells; 0.025 mM): 81.05% | migration recovery (closure) percentage (L929 cells; 0.05 mM): 83.57% | migration recovery (closure) percentage (L929 cells; 0.10 mM): 77.98% | migration recovery (closure) percentage (L929 cells; 0.25 mM): 86.54% | migration recovery (closure) percentage (L929 cells; 0.50 mM): 80.92% | migration recovery (closure) percentage (L929 cells; 0.75 mM): 83.24% | migration recovery (closure) percentage (L929 cells; 1 mM): 73.18% | migration recovery (closure) percentage (L929 cells; 50 mM): 87.55% | migration recovery (closure) percentage (L929 cells; 250 mM): 75.56% | migration recovery (closure) percentage (L929 cells; 500 mM): 70.05% | migration recovery (closure) percentage (L929 cells; 750 mM): 81.62% | migration recovery (closure) percentage (L929 cells; 1000 mM): 62.46% | MIC (%) [5]: 0.75% | MBC (%) [6]: 0.1875% | MBC (%) [7]: no bactericidal effect | MIC (%) [7]: 0.75% | MIC (%) [8]: 0.375% | Proliferative or inhibitory effect on L929 cells versus control ([9]; 0.001 mM-1000 mM, 24th, 48th, 72nd hours, except 100 mM and 500 mM at 24th hour, 100 mM at 48th hour): no significant proliferation or inhibition was observed | MBC (%) [10]: 1.5% | MIC (%) [10]: 0.375% | MBC (%) [11]: 0.75% | MIC (%) [11]: 0.75%

Zinc borate
EC50 ([12]; 24th hour): 51 µM | EC50 ([12]; 48th hour): 15 µM | EC50 ([12]; 72nd hour): 11 µM | MBC (%) [1]: >9% | MIC (%) [1]: 0.0351% | MBC (%) [2]: 0.2812% | MIC (%) [2]: 0.0175% | MBC (%) [3]: 0.0175% | MBC (%) [4]: >9% | MIC (%) [4]: 4.5% | migration recovery (closure) percentage (L929 cells; 0.025 mM): 88.13% | MBC (%) [5]: 2.25% | MIC (%) [5]: 0.1406% | MBC (%) [6]: >9% | MBC (%) [8]: 9% | MIC (%) [8]: 1.125% | IC50 ([9]; 24th hour): 133 µM | IC50 ([9]; 48th hour): 197 µM | IC50 ([9]; 72nd hour): 142 µM | MBC (%) [10]: 0.5625% | MIC (%) [10]: 0.0351% | MBC (%) [11]: 4.5%
